Laboratory results taken from ChEMBL document CHEMBL1125731, “2,3-Dihydrobenzofuran analogues of hallucinogenic phenethylamines” (J Med Chem, 1991).

Experiments:
[1] = target: Serotonin 2 (5-HT2) receptor (Rattus norvegicus, UniProt P30994+P08909+P14842); assay: Compound was evaluated for its ability to displace 0.25 nM [125I](R)-DOI from binding sites in rat frontal cortex.; assay type: tissue-based
Rattus norvegicus [2] = assay: Percent of animals selecting drug liver was determined at a dose of 10.19 intraperitoneally. (No. of animals disrupted:0); assay type: functional
In short: (§1)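 Male Sprague-Dawley rats (~200 g) were kept at ~80% free-feeding weight and trained on FR-50 to discriminate LSD tartrate (0.08 mg/kg ip) from saline. Test drug was given ip in saline 30 min before a session lasting until 50 responses or 5 min, unreinforced. Rats failing to make 50 responses were scored disrupted. At least eight rats were tested per dose.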

Rattus norvegicus [3] = assay: Percent of animals selecting drug liver was determined at a dose of 12.16 intraperitoneally. (No. of animals disrupted:1); assay type: functional; in short: as §1
Rattus norvegicus [4] = assay: Percent of animals selecting drug liver was determined at a dose of 8.16 intraperitoneally. (No. of animals disrupted:0); assay type: functional; in short: as §1
[5] = Hill coefficient as determined.
In short: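 Rat prefrontal cortex homogenate incubated in triplicate with 0.25 nM [125I]-(R)-DOI (2000 Ci/mmol) and varying displacer concentrations, 37 °C for 15 min. The radioligand K_D was 1.34 nM. Binding curves were fitted by computer analysis. Protein was measured by Bradford.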

Rattus norvegicus [6] = assay: Percent of animals selecting drug liver was determined at a dose of 2.03 intraperitoneally. (No. of animals disrupted:0); assay type: functional; in short: as §1
Rattus norvegicus [7] = assay: Percent of animals selecting drug liver was determined at a dose of 0.25 intraperitoneally. (No. of animals disrupted:0); assay type: functional; in short: as §1
Rattus norvegicus [8] = assay: Percent of animals selecting drug liver was determined at a dose of 2.03 intraperitoneally. (No. of animals disrupted:2); assay type: functional; in short: as §1
Rattus norvegicus [9] = assay: Percent of animals selecting drug liver was determined at a dose of 1.01 intraperitoneally. (No. of animals disrupted:0); assay type: functional; in short: as §1
Rattus norvegicus [10] = assay: Percent of animals selecting drug liver was determined at a dose of 0.51 intraperitoneally. (No. of animals disrupted:0); assay type: functional; in short: as §1
Rattus norvegicus [11] = assay: Percent of animals selecting drug liver was determined at a dose of 2.03 intraperitoneally. (No. of animals disrupted:1); assay type: functional; in short: as §1
Rattus norvegicus [12] = assay: Percent of animals selecting drug liver was determined at a dose of 1.02 intraperitoneally. (No. of animals disrupted:0); assay type: functional; in short: as §1
Rattus norvegicus [13] = assay: Percent of animals selecting drug liver was determined at a dose of 32.56 intraperitoneally. (No. of animals disrupted:1); assay type: functional; in short: as §1
Rattus norvegicus [14] = assay: Percent of animals selecting drug liver was determined at a dose of 40.70 intraperitoneally. (No. of animals disrupted:4); assay type: functional; in short: as §1
Rattus norvegicus [15] = assay: Percent of animals selecting drug liver was determined at a dose of 16.28 intraperitoneally. (No. of animals disrupted:1); assay type: functional; in short: as §1
Rattus norvegicus [16] = assay: Percent of animals selecting drug liver was determined at a dose of 8.14 intraperitoneally. (No. of animals disrupted:1); assay type: functional; in short: as §1
Rattus norvegicus [17] = assay: Percent of animals selecting drug liver was determined at a dose of 4.07 intraperitoneally. ( No. of animals disrupted:0); assay type: functional; in short: as §1

Q: Which results are given for `COc1ccc2c(c1CC(C)N)CCO2` (stereo not given)?
A: Ki [1]: 146 nM; SDL (Rattus norvegicus [2]): 63%; SDL (Rattus norvegicus [3]): 88%; SDL (Rattus norvegicus [4]): 50%; Hill coefficient [5]: 0.93; SDL (Rattus norvegicus [6]): 25%

Q: Which Ki [1] does the source give for `COc1cc2c(cc1CC(C)N)OCC2` (stereo not given) here?
A: Its Ki is 388 nM.

Q: And the Hill coefficient [5]?
A: The Hill coefficient was 0.91.

Q: With `COc1cc(Br)c2c(c1CC(C)N)CCO2` (stereo not given) as the compound, how does the SDL (Rattus norvegicus [7]) read?
A: Its SDL is 25%.

Q: What about the SDL (Rattus norvegicus [8]) of the same compound?
A: Its SDL is 88%.

Q: What about the Ki [1] of the same compound?
A: Its Ki is 3.1 nM.

Q: What about the SDL (Rattus norvegicus [9]) of the same compound?
A: The SDL was 75%.

Q: What about the SDL (Rattus norvegicus [10]) of the same compound?
A: The SDL was 38%.

Q: And the Hill coefficient [5]?
A: The Hill coefficient was 1.06.

Q: For `COc1cc(CC(C)N)c(OC)cc1C` (stereo not given) [DOM], which SDL (Rattus norvegicus [10]) is on record?
A: The SDL was 13%.

Q: And the Hill coefficient [5]?
A: The Hill coefficient was 0.89.

Q: What about the SDL (Rattus norvegicus [11]) of the same compound?
A: The SDL was 88%.

Q: What about the SDL (Rattus norvegicus [12]) of the same compound?
A: Its SDL is 75%.

Q: Which results are given for `COc1ccc(OC)c(CC(C)N)c1` (stereo not given)?
A: SDL (Rattus norvegicus [13]): 63%; SDL (Rattus norvegicus [14]): 63%; SDL (Rattus norvegicus [15]): 50%; SDL (Rattus norvegicus [16]): 38%; Hill coefficient [5]: 0.92; SDL (Rattus norvegicus [17]): 38%

Q: For `COc1cc(CC(C)N)c(OC)cc1Br` (stereo not given) [BROLAMFETAMINE], which Hill coefficient [5] is on record?
A: Its Hill coefficient is 1.09.
